# What was measured:
# Assay type in all cases: functional
# MCF7 = assay: Growth inhibition of human MCF7 cells assessed as cell growth at 10 uM after 48 hrs by sulforhodamine B assay; conditions: MCF7, 48 h, read-out: Activity
# Summary of the method: (§1)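 Single-dose NCI-60 screen: adherent cells in RPMI 1640 with 5% FBS were exposed to 10 µM for 48 h at 37 °C after a 24 h preincubation. They were fixed in situ with cold TCA (10% final), stained with 0.4% SRB in 1% acetic acid, solubilized in 10 mM Tris base, and read at 515 nm. Percent growth was taken relative to time-zero and control plates.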
# PC-3 = assay: Growth inhibition of human PC3 cells assessed as cell growth at 10 uM after 48 hrs by sulforhodamine B assay; conditions: PC-3, 48 h, read-out: Activity; summary of the method: as §1
# [1] = Growth inhibition of human NCI-ADR-RES cells assessed as cell growth at 10 uM after 48 hrs by sulforhodamine B assay; conditions: read-out: Activity; summary of the method: as §1
# IGROV-1 = assay: Growth inhibition of human IGROV1 cells assessed as cell growth at 10 uM after 48 hrs by sulforhodamine B assay; conditions: IGROV-1, 48 h, read-out: Activity
# Summary of the method: (§2)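 NCI-60 single-dose screen at 10 µM: cells in RPMI 1640 with 5% FBS, preincubated 24 h, then exposed 48 h at 37 °C. TCA fixation (16% final for suspension cells), SRB staining, absorbance 515 nm. Percent growth relative to time-zero and untreated control plates; negative values indicate cell kill.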
# UACC-62 [2] = assay: Growth inhibition of human UACC62 cells assessed as cell growth at 10 uM after 48 hrs by sulforhodamine B assay; conditions: UACC-62, 48 h, read-out: Activity
# Summary of the method: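 Single-dose NCI-60 test at 10 µM. Cells were grown in RPMI 1640 with 5% FBS and 2 mM L-glutamine, preincubated 24 h, with T0 plates TCA-fixed. Exposure was 48 h at 37 °C, 5% CO2. Cells were fixed with cold TCA (final 10%, 4 °C, 60 min), stained with SRB and read at 515 nm. Percent growth was taken relative to T0 and untreated control; negative values denote cell kill.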
# SK-MEL-2 = assay: Growth inhibition of human SK-MEL-2 cells assessed as cell growth at 10 uM after 48 hrs by sulforhodamine B assay; conditions: SK-MEL-2, 48 h, read-out: Activity; summary of the method: as §1
# Malme-3M [3] = assay: Growth inhibition of human MALME-3M cells assessed as cell growth at 10 uM after 48 hrs by sulforhodamine B assay; conditions: read-out: Activity; summary of the method: as §1
# LOX IMVI = assay: Growth inhibition of human LOXIMVI cells assessed as cell growth at 10 uM after 48 hrs by sulforhodamine B assay; conditions: read-out: Activity; summary of the method: as §2
# SF-539 = assay: Growth inhibition of human SF539 cells assessed as cell growth at 10 uM after 48 hrs by sulforhodamine B assay; conditions: SF-539, 48 h, read-out: Activity; summary of the method: as §1
# SF-268 = assay: Growth inhibition of human SF268 cells assessed as cell growth at 10 uM after 48 hrs by sulforhodamine B assay; conditions: SF-268, 48 h, read-out: Activity; summary of the method: as §1
# KM12 = assay: Growth inhibition of human KM12 cells assessed as cell growth at 10 uM after 48 hrs by sulforhodamine B assay; conditions: KM12, 48 h, read-out: Activity; summary of the method: as §2
# NCI-H522 [4] = assay: Growth inhibition of human NCI-H522 cells assessed as cell growth at 10 uM after 48 hrs by sulforhodamine B assay; conditions: NCI-H522, 48 h, read-out: Activity; summary of the method: as §1
# NCI-H23 [5] = assay: Growth inhibition of human NCI-H23 cells assessed as cell growth at 10 uM after 48 hrs by sulforhodamine B assay; conditions: NCI-H23, 48 h, read-out: Activity; summary of the method: as §1
# MDA-MB-468 = assay: Growth inhibition of human MDA-MB-468 cells after 48 hrs by sulforhodamine B assay; conditions: MDA-MB-468, 48 h
# Summary of the method: (§3)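 NCI-60 panel cells grown in RPMI 1640 with 5% FBS and 2 mM L-glutamine, seeded at 5000–40,000 cells/well and preincubated 24 h. Five 10-fold dilutions (0.001–100 µM) from DMSO stocks were added for 48 h at 37 °C. Adherent cells were fixed with cold TCA (10% final) for 60 min at 4 °C, stained with 0.4% SRB, and read at 515 nm. GI50 was set where 100×(T−T0)/(C−T0)=50.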
# T47D = assay: Growth inhibition of human T47D cells after 48 hrs by sulforhodamine B assay
# Summary of the method: (§4)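 NCI-60 five-dose screen. Cells were grown in RPMI 1640 with 5% FBS and 2 mM L-glutamine, plated at 5000–40,000 cells/well and incubated 24 h before dosing, with T0 plates TCA-fixed. DMSO stocks were diluted to doses of […] and exposed 48 h at 37 °C, 5% CO2. Cells were fixed with cold TCA (final 10%, 60 min, 4 °C), stained with 0.4% SRB in 1% acetic acid for 10 min, solubilized in 10 mM trizma base and read at 515 nm. GI50 is where 100×(T−T0)/(C−T0)=50.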
# [6] = Growth inhibition of human Hs 578T cells after 48 hrs by sulforhodamine B assay
# Summary of the method: (§5)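 NCI-60 screen: cells in RPMI 1640 with 5% FBS and 2 mM glutamine, 5000–40,000 cells/well, preincubated 24 h. Five concentrations (10-fold dilutions; 100 to 0.001 µM) applied for 48 h at 37 °C. TCA fixation, SRB stain, absorbance at 515 nm. Time-zero plates included; GI50 where 100×(T−T0)/(C−T0)=50.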
# 786-0 = assay: Growth inhibition of human 786-0 cells after 48 hrs by sulforhodamine B assay; conditions: 786-0, 48 h; summary of the method: as §5
# [7] = Growth inhibition of human NCI-ADR-RES cells after 48 hrs by sulforhodamine B assay; summary of the method: as §3
# UACC-62 [8] = assay: Growth inhibition of human UACC62 cells after 48 hrs by sulforhodamine B assay; conditions: UACC-62, 48 h; summary of the method: as §4
# MDA-MB-435 = assay: Growth inhibition of human MDA-MB-435 cells after 48 hrs by sulforhodamine B assay; conditions: MDA-MB-435, 48 h; summary of the method: as §3
# Malme-3M [9] = assay: Growth inhibition of human MALME-3M cells after 48 hrs by sulforhodamine B assay; summary of the method: as §3
# SNB-19 = assay: Growth inhibition of human SNB19 cells after 48 hrs by sulforhodamine B assay; conditions: SNB-19, 48 h; summary of the method: as §4
# HCT-15 = assay: Growth inhibition of human HCT15 cells after 48 hrs by sulforhodamine B assay; conditions: HCT-15, 48 h; summary of the method: as §5
# NCI-H522 [10] = assay: Growth inhibition of human NCI-H522 cells after 48 hrs by sulforhodamine B assay; conditions: NCI-H522, 48 h; summary of the method: as §3
# NCI-H23 [11] = assay: Growth inhibition of human NCI-H23 cells after 48 hrs by sulforhodamine B assay; conditions: NCI-H23, 48 h; summary of the method: as §3
# SR = assay: Growth inhibition of human SR cells after 48 hrs by sulforhodamine B assay
# Summary of the method: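 Suspension leukemia line in RPMI 1640 with 5% FBS and 2 mM L-glutamine, NCI-60 five-dose format ([…]), 48 h at 37 °C. Settled cells were fixed with 80% TCA (final 16%), stained with SRB and read at 515 nm. GI50 is where 100×(T−T0)/(C−T0)=50, with T0 measured at dosing.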
SMILES,growth at 10 µM (MCF7) [%],growth at 10 µM (PC-3) [%],growth at 10 µM [1] [%],growth at 10 µM (IGROV-1) [%],growth at 10 µM (UACC-62 [2]) [%],growth at 10 µM (SK-MEL-2) [%],growth at 10 µM (Malme-3M [3]) [%],growth at 10 µM (LOX IMVI) [%],growth at 10 µM (SF-539) [%],growth at 10 µM (SF-268) [%],growth at 10 µM (KM12) [%],growth at 10 µM (NCI-H522 [4]) [%],growth at 10 µM (NCI-H23 [5]) [%],further results
CC(C)=CCC/C(C)=C/CC/C(C)=C/CC[C@]1(C)CCc2c3c(cc(C)c2O1)OCN(CCCCCCCCCCCCO)C3,26.3,58.5,79.9,72.5,67.2,15.3,106,67.1,102,98.7,61.1,36.7,77.3,–
CC(C)=CCC/C(C)=C/CC/C(C)=C/CC[C@]1(C)CCc2cc(O)c(C)c(C)c2O1 [GAMMA-TOCOTRIENOL],84.1,96.6,96.9,96.3,108,91.3,92.5,90,101,108,107,68.8,92.8,–
COc1ccc(CCNCc2c(O)c(C)c(C)c3c2CC[C@@](C)(CC/C=C(\C)CC/C=C(\C)CCC=C(C)C)O3)cc1OC,29.3,82.7,91.4,71.5,98.3,113,120,52.9,97,98,60.1,96.2,84.9,–
CC(C)=CCC/C(C)=C/CC/C(C)=C/CC[C@]1(C)CCc2c(CNCCc3ccc(O)cc3)c(O)c(C)c(C)c2O1,36.9,79.5,95,78.5,106,117,110,63.9,113,96.9,89.6,105,91.5,–
CC(C)=CCC/C(C)=C/CC/C(C)=C/CC[C@]1(C)CCc2c3c(cc(C)c2O1)OCN(CCc1ccc(O)cc1)C3,-86.3,61.1,37.5,0.45,–,116,95.8,-93,94.1,18.2,-19.4,-50.5,27.2,GI50 (MDA-MB-468): 1.55 µM; GI50 (T47D): 6.06 µM; GI50 [6]: 6.29 µM; GI50 (786-0): 6.61 µM; GI50 [7]: 5.93 µM; GI50 (UACC-62 [8]): 6.01 µM; GI50 (MDA-MB-435): 4.54 µM; GI50 (Malme-3M [9]): 7.06 µM; GI50 (SNB-19): 5.89 µM; GI50 (HCT-15): 5.87 µM; GI50 (NCI-H522 [10]): 5.32 µM; GI50 (NCI-H23 [11]): 6.82 µM; GI50 (SR): 1.37 µM
CC(C)=CCC/C(C)=C/CC/C(C)=C/CC[C@]1(C)CCc2c3c(c(C)c(C)c2O1)OCN(CCc1ccc(O)cc1)C3,16.9,79.9,83.6,67.7,104,121,114,30.3,104,83.7,65.6,90,88.2,–
CC(C)=CCC/C(C)=C/CC/C(C)=C/CC[C@]1(C)CCc2c3c(c(C)c(C)c2O1)OCN(CCCCCCCCCCCCO)C3,100,81.3,97.9,102,89.5,76.8,101,100,111,116,90.4,69.5,104,–
COc1ccc(CCN2COc3c(C)c(C)c4c(c3C2)CC[C@@](C)(CC/C=C(\C)CC/C=C(\C)CCC=C(C)C)O4)cc1OC,77.5,94.3,101,87.4,96.5,120,93.6,98.6,103,94.8,96.4,98.6,102,–
CC(C)=CCC/C(C)=C/CC/C(C)=C/CC[C@]1(C)CCc2c3c(cc(C)c2O1)OCN(CCCCCCCCCCO)C3,59.2,88.7,99.9,80.1,109,86.4,101,87.3,98.3,97.7,87.2,86,90.8,–
CC(C)=CCC/C(C)=C/CC/C(C)=C/CC[C@]1(C)CCc2c3c(c(C)c(C)c2O1)OCN(CCCCCCCCCCO)C3,93.4,84.3,99.2,102,103,82.3,105,93.6,97.6,94.2,89.1,–,90.9,–
CC(C)=CCC/C(C)=C/CC/C(C)=C/CC[C@]1(C)CCc2c3c(cc(C)c2O1)OCN(CCCCO)C3,-81.2,61.4,-68.8,-15.1,68.5,–,51.2,100,27.4,-70.5,-89.5,48.5,54.8,GI50 (MDA-MB-468): 15.1 µM; GI50 (T47D): 16.4 µM; GI50 [6]: 18.5 µM; GI50 (786-0): 15.5 µM; GI50 [7]: 16.8 µM; GI50 (UACC-62 [8]): 17.5 µM; GI50 (MDA-MB-435): 17 µM; GI50 (Malme-3M [9]): 22.4 µM; GI50 (SNB-19): 16 µM; GI50 (HCT-15): 17.7 µM; GI50 (NCI-H522 [10]): 21.9 µM; GI50 (NCI-H23 [11]): 17.5 µM; GI50 (SR): 7.26 µM

# From ChEMBL document CHEMBL2380254, “Optimization of tocotrienols as antiproliferative and antimigratory leads” (Eur J Med Chem, 2013)
